Substitutions are numbered along the chain they refer to.
Tests used:
Settings in all cases: stereoisomer not certain
[1] = test system: T1, O5AN1
T1 sequence (whole entry): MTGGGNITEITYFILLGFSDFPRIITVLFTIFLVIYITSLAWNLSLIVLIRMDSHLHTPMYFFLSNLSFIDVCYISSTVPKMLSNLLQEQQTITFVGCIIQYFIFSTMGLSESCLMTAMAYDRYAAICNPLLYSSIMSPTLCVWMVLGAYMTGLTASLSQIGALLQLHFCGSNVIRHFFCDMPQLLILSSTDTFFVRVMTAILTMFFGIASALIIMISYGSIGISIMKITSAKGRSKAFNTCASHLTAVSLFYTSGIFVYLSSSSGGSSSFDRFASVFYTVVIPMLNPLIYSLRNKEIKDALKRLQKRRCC
In short: (§1)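 Values were gathered from published papers (main text and supplementary material), with extra details requested from the original authors when needed, and checked for typos and inconsistencies. Each receptor–molecule pair is called responsive (active) if the original authors judged the measured signal statistically different from baseline, and non-responsive (inactive) otherwise. Assay methods varied by source, often transient mammalian cell-line luciferase assays. Recorded details include cell line, G-protein, co-transfected protein and tags.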

[2] = test system: T2, O5AP2 A105T
T2 sequence (whole entry): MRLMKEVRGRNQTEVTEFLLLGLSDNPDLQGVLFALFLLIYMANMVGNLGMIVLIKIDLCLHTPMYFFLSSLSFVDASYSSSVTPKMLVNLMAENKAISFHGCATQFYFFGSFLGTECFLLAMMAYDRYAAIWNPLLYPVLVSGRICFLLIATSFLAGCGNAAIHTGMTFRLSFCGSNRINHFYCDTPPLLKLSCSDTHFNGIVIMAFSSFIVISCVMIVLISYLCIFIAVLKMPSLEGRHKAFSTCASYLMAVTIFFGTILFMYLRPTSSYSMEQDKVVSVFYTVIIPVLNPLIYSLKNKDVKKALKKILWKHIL
In short: as §1

[3] = test system: T3, O5AU1
T3 sequence (whole entry): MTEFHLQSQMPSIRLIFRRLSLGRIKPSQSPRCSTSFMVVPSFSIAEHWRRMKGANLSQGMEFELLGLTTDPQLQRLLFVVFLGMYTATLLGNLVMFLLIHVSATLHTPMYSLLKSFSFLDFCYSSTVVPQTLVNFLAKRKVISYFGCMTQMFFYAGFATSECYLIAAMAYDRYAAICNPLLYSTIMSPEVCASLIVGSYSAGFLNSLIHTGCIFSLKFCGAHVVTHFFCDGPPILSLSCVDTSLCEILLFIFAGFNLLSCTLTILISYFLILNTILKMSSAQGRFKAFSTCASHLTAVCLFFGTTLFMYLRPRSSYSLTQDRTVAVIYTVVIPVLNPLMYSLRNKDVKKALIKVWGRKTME
In short: as §1

[4] = test system: T4, O5H14
T4 sequence (whole entry): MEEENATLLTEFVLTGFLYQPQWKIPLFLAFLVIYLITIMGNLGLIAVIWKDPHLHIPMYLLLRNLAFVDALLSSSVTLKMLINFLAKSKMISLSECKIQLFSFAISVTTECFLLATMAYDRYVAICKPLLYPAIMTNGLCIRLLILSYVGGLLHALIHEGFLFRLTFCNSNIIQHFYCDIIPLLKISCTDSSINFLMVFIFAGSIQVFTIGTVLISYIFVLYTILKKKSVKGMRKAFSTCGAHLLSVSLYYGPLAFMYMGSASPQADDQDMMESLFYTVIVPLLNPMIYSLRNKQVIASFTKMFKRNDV
In short: as §1

[5] = test system: T5, O5H15 V108I S148T T167S
T5 sequence (whole entry): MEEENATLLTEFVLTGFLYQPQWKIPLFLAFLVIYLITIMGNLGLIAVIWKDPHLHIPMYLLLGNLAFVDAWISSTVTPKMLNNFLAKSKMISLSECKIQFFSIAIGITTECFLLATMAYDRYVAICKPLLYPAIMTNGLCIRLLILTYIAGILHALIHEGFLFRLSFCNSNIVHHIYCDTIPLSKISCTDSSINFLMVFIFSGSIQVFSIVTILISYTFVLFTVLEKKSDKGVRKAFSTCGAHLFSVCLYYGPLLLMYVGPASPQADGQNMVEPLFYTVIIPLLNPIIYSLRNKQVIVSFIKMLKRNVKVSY
In short: as §1

[6] = test system: T6, O6C65 T222A
T6 sequence (whole entry): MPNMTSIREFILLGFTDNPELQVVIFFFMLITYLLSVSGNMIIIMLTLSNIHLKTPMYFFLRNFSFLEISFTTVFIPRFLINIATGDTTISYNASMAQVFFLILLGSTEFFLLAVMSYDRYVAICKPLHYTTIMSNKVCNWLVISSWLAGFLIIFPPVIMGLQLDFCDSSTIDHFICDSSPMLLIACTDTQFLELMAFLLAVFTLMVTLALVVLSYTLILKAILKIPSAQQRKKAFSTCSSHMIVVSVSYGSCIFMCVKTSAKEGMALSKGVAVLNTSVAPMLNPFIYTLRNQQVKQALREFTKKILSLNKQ
In short: as §1

[7] = test system: T7, O6C70 L181P
T7 sequence (whole entry): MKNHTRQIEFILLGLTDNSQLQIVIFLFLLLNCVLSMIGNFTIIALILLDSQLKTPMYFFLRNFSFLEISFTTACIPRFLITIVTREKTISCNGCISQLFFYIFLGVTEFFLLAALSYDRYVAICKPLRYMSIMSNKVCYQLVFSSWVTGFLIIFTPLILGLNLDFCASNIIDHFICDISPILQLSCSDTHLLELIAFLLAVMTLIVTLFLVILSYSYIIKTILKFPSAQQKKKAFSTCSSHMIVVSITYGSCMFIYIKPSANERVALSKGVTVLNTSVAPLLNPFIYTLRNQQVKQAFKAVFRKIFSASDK
In short: as §1

[8] = test system: T8, O7E24 S193F P242S
T8 sequence (whole entry): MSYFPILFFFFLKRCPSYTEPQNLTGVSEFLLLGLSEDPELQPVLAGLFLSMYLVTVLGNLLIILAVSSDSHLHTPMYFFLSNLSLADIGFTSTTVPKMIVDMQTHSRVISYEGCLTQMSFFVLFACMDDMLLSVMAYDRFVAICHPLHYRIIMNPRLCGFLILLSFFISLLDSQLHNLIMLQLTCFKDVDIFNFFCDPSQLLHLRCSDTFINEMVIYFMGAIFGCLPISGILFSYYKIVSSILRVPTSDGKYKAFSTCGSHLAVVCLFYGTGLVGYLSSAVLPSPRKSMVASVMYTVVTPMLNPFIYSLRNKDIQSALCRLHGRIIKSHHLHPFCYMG
In short: as §1

[9] = test system: T9, O7E24
T9 sequence (whole entry): T8 sequence (whole entry) with F193S
In short: as §1

[10] = molecular target: T10, OR10A2 (Homo sapiens) (UniProt Q9H208)
T10 sequence (whole entry): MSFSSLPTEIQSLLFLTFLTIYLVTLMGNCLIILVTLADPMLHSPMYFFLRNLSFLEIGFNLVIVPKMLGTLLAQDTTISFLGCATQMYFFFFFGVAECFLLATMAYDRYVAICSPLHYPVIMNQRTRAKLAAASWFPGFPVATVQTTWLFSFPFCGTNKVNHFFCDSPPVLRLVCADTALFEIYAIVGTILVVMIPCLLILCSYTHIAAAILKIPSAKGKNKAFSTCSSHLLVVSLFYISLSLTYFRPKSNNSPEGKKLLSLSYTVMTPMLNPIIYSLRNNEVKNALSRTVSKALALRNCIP
In short: as §1

[11] = molecular target: T11, OR10A3 (Homo sapiens) (UniProt P58181)
T11 sequence (whole entry): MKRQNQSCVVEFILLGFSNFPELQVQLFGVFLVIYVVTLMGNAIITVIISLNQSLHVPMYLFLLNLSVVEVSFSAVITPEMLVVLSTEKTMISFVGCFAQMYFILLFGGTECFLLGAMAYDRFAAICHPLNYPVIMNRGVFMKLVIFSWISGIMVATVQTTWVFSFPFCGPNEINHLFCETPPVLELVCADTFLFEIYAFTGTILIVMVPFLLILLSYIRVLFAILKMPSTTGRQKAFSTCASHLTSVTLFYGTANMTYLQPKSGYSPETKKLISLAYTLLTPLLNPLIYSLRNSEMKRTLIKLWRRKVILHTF
In short: as §1

[12] = molecular target: T12, OR10A4 (Homo sapiens) (UniProt Q9H209)
T12 sequence (whole entry): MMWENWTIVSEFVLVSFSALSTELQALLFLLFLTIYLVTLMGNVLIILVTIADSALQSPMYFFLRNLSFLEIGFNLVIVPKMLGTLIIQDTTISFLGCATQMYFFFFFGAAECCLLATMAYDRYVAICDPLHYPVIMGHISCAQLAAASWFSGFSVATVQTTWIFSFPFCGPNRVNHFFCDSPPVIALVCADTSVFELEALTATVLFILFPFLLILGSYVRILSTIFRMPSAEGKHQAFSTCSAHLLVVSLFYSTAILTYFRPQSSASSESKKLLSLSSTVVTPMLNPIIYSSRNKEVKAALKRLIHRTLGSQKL
In short: as §1

[13] = molecular target: T13, OR10A5 (Homo sapiens) (UniProt Q9H207)
T13 sequence (whole entry): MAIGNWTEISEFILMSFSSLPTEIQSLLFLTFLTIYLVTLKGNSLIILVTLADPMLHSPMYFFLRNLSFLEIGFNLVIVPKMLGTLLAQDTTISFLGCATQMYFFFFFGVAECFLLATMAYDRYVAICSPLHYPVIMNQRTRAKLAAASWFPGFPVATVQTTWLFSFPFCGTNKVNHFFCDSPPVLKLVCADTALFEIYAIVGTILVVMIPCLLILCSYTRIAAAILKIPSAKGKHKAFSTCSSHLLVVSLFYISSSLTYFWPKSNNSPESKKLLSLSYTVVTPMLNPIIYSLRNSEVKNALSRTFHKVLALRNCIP
In short: as §1

[14] = molecular target: T14, OR10A6 (Homo sapiens) (UniProt Q8NH74)
T14 sequence (whole entry): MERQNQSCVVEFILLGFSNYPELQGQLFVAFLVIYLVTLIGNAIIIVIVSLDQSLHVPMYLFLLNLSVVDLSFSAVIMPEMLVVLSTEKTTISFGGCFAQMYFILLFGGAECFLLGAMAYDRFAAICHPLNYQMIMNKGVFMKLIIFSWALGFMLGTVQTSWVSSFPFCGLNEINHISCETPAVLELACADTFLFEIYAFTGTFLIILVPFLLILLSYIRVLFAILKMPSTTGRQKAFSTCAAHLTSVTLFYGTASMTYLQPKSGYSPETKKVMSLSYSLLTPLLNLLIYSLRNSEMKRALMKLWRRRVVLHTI
In short: as §1

[15] = molecular target: T15, OR10A7 (Homo sapiens) (UniProt Q8NGE5)
T15 sequence (whole entry): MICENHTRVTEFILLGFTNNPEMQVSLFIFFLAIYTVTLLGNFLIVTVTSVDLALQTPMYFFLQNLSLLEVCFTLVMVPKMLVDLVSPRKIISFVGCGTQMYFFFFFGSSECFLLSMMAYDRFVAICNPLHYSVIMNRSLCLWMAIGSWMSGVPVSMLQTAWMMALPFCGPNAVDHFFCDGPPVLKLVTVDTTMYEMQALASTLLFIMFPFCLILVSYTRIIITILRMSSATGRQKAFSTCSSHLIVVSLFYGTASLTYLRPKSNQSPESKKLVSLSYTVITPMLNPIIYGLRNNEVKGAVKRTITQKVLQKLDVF
In short: as §1

[16] = molecular target: T16, OR10AD1 (Homo sapiens) (UniProt Q8NGE0)
T16 sequence (whole entry): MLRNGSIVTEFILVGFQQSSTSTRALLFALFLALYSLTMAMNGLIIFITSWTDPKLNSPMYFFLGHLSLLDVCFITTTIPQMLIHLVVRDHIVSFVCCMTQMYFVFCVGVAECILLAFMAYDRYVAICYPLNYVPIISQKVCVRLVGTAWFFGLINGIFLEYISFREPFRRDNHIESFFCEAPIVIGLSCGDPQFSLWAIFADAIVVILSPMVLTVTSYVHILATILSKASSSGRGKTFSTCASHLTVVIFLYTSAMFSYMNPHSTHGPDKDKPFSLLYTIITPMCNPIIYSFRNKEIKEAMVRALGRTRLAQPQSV
In short: as §1

[17] = molecular target: T17, OR10AG1 (Homo sapiens) (UniProt Q8NH19)
T17 sequence (whole entry): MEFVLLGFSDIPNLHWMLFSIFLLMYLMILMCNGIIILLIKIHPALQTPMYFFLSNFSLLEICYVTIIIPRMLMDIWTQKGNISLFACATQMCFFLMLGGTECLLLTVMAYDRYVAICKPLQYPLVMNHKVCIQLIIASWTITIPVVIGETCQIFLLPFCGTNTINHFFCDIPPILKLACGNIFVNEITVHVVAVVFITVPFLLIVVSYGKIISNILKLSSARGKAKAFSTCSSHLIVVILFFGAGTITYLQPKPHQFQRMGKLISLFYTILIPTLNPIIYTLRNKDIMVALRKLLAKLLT
In short: as §1

[18] = molecular target: T18, OR10C1 (Homo sapiens) (UniProt Q96KK4)
T18 sequence (whole entry): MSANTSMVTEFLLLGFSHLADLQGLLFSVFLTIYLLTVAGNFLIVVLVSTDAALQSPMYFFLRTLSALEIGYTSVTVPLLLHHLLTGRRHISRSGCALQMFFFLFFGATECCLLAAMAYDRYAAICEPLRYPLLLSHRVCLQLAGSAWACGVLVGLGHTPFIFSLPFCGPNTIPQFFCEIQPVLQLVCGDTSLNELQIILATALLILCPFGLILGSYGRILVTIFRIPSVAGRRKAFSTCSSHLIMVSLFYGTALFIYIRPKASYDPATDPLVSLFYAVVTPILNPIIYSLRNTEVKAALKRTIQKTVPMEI
In short: as §1

[19] = molecular target: T19, OR10D3 (Homo sapiens) (UniProt Q8NH80)
T19 sequence (whole entry): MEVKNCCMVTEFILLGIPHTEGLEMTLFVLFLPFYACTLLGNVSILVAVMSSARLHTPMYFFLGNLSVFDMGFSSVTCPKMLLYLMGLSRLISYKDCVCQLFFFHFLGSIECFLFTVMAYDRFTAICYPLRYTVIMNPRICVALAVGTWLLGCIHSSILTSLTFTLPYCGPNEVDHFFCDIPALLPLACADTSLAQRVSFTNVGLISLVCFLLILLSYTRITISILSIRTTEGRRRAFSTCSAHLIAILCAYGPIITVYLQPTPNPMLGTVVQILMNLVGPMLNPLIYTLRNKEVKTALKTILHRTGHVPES
In short: as §1

Measured: odorant receptor agonist call

C1CCCCCCCCCCCCCC1
inactive: [1]

CCC1OC(=O)C(O)=C1C (stereo not given)
not listed: [1]
inactive: all other assays above

Cc1cnc(C)c(C)n1
not listed: [1]
inactive: all other assays above

CCCCC(S)C(C)CO (stereo not given)
inactive: [10] | [11] | [12] | [13] | [14] | [15] | [16] | [17] | [18] | [19]

CCC1OC(C)=C(O)C1=O (stereo not given)
not listed: [1]
inactive: all other assays above

Reference: the M2OR odorant receptor database
